# Test results from ChEMBL document CHEMBL5033998, “Discovery of DDO-2213 as a Potent and Orally Bioavailable Inhibitor of the WDR5-Mixed Lineage Leukemia 1 Protein-Protein Interaction for the Treatment of MLL Fusion Leukemia” (J Med Chem, 2021).
# How the values were obtained:
# K562 = assay: Antiproliferative activity against human K562 cells assessed as cell viability incubated for 72 hrs by CCK8 assay; format: functional, cell-based; details: K562, 72 h
# Procedure, shortened: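 Cells seeded at 3000–6000 per well, exposed to inhibitor at several concentrations for 72 h; viability read with CCK8 kit. MV4-11 and K562 grown in modified IMDM + 10% FBS, pen/strep; MOLM-13 in RPMI-1640 + 10% FBS; HUVEC in modified DMEM + 10% FBS; 37 °C, 5% CO2. IC50 as mean ± SD of three independent experiments.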
# [1] = Toxicity in Balb/c nude mouse xenografted with human MV4-11 cells assessed as tolerability at 40 to 120 mg/kg, po administered daily for 21 days relative to control; format: organism-based; details: in vivo, 504 h
# Procedure, shortened: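 Nude BALB/c females bearing MV4-11 xenografts, dosed orally each day for 21 days at 40, 80 or 120 mg/kg, saline vehicle controls (6 mice/group); body weight recorded every other day.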
# [2] = biological target: WD repeat-containing protein 5 (Homo sapiens) (UniProt P61964); assay: Binding affinity to WDR5 (unknown origin) assessed as change in entropy by isothermal titration calorimetry assay
# [3] = biological target: T1, Histone-lysine N-methyltransferase 2A (Homo sapiens, UniProt Q03164); assay: Inhibition of MLL1 (unknown origin) histone methyltransferase activity assessed as inhibition of H3K4 methylation incubated for 30 mins by chemiluminescence assay
# T1 sequence (Q03164 1-2718 limits assumed): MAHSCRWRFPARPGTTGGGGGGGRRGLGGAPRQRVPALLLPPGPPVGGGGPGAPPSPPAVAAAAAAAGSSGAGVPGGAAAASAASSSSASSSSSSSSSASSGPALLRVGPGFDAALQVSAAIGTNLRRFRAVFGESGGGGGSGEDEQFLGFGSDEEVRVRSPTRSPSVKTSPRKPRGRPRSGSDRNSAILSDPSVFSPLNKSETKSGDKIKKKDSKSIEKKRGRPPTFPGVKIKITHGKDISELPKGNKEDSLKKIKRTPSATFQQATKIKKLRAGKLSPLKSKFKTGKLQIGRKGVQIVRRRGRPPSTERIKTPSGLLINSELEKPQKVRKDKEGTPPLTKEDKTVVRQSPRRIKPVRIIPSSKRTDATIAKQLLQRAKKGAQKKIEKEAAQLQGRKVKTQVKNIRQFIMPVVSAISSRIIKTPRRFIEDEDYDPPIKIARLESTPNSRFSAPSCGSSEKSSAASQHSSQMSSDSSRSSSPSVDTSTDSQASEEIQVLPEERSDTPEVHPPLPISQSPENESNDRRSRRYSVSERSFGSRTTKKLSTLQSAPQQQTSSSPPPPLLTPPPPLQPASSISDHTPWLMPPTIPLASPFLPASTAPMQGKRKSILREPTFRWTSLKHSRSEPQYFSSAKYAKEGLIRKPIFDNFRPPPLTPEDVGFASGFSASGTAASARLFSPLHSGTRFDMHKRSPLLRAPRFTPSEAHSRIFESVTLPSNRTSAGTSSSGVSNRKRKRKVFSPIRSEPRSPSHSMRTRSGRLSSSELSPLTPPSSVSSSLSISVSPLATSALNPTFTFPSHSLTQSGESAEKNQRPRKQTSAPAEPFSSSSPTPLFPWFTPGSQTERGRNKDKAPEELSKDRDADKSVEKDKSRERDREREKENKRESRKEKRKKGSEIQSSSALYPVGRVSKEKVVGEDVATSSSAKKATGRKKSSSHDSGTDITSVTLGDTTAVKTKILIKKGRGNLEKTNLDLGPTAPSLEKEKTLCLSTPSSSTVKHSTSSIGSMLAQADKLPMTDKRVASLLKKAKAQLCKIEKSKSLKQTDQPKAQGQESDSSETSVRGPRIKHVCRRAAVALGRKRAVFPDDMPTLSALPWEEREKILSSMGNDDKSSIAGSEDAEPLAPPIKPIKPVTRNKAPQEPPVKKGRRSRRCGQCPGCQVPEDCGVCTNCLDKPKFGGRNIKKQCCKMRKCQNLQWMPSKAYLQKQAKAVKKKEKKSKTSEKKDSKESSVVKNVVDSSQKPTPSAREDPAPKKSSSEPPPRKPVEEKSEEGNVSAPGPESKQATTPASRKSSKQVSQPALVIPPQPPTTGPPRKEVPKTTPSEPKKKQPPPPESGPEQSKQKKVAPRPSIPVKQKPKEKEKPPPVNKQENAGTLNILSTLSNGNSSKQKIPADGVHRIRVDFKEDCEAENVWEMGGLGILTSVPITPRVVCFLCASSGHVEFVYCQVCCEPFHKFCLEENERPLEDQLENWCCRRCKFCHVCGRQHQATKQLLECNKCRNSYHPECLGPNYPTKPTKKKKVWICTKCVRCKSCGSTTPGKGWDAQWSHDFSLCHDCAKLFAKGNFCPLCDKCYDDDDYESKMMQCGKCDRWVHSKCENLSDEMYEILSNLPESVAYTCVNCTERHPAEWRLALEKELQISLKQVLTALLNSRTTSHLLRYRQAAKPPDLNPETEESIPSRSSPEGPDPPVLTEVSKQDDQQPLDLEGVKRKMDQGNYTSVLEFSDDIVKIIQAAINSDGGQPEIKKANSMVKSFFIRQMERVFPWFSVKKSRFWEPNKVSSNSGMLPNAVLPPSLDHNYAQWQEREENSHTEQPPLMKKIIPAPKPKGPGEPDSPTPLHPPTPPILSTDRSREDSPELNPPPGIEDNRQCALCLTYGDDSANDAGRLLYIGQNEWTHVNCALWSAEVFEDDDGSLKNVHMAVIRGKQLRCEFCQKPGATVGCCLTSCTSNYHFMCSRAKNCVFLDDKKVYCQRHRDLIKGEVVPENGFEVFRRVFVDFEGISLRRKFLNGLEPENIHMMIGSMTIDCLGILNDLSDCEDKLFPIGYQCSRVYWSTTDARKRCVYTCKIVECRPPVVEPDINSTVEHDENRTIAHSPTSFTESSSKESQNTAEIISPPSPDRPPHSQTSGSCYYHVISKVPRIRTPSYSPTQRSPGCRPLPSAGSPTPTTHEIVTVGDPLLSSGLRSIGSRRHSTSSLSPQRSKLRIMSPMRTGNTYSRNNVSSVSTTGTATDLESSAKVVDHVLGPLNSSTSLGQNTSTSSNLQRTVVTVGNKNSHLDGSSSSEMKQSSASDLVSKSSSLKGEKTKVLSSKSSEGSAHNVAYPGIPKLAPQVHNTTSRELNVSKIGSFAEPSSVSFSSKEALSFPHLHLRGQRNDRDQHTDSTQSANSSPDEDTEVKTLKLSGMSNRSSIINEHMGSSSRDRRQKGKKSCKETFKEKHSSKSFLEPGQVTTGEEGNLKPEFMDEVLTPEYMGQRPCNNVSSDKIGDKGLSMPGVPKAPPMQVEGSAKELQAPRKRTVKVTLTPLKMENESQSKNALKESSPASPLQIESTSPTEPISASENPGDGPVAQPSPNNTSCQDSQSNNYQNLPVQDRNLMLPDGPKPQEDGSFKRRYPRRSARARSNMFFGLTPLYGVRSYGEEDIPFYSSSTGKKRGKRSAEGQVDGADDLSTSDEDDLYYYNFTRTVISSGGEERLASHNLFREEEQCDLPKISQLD
# T1 sequence (Q03164 2719-3969 limits assumed): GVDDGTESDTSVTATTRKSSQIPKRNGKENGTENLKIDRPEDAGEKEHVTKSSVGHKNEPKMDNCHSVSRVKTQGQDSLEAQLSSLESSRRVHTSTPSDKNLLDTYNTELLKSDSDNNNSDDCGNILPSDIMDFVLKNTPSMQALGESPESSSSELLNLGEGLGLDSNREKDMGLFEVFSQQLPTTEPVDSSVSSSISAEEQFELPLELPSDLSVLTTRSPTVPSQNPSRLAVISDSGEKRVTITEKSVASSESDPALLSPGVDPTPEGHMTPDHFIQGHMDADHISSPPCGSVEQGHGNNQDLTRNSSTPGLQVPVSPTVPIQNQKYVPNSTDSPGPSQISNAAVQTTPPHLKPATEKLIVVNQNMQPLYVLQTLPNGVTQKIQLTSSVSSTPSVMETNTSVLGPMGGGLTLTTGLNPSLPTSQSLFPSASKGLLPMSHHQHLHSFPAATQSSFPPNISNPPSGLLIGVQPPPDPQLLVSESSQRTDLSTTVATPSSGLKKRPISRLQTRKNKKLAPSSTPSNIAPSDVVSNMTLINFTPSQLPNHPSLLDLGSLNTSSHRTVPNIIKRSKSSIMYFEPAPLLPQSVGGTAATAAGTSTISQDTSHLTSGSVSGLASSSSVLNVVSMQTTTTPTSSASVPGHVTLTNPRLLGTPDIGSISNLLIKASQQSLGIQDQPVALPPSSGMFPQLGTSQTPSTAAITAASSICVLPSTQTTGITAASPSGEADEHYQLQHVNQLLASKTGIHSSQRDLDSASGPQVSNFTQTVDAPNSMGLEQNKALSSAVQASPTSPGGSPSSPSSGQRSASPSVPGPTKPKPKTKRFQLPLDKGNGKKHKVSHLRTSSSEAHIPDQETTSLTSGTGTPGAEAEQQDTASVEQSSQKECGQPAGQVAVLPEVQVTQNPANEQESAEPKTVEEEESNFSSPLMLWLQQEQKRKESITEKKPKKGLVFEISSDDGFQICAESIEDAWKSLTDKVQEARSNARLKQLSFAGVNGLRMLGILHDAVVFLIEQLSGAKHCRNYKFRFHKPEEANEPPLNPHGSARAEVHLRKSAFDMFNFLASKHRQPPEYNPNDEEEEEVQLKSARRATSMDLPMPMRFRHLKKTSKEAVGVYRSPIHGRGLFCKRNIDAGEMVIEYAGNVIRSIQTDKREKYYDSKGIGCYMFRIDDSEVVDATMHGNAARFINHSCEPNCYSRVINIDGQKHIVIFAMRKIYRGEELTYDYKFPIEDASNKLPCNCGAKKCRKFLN
# [4] = Cmax in Sprague-Dawley rat at 10 mg/kg, po measured upto 24 hrs by LC-MS/MS analysis; format: ADME, organism-based; design: route oral, dose 10 mg/kg, time <=24; details: in vivo
# Procedure, shortened: (§1)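 Male SD rats, 6–8 weeks, 220 ± 30 g; single oral dose 10 mg/kg (n = 3). Plasma sampled at 0, 0.25, 0.5, 1, 2, 4, 6, 8 and 24 h, stored at −80 °C, quantified by LC-MS/MS; parameters reported as mean ± SEM.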
# [5] = Metabolic stability in rat liver microsomes assessed as half life at 1 uM in presence of NADPH by LC-MS/MS analysis; format: ADME, Microsome
# Procedure, shortened: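 Compound at 1 μM preincubated 5 min at 37 °C with human or rat liver microsomes (0.7 mg/mL) in 100 mM PBS pH 7.4; reaction started with 1 mM NADPH.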
# [6] = MRT in Sprague-Dawley rat at 2 mg/kg, iv measured upto 24 hrs by LC-MS/MS analysis; format: ADME, organism-based; details: in vivo
# [7] = biological target: Protein arginine N-methyltransferase 5 (Homo sapiens, UniProt O14744); assay: Inhibition of PRMT5 (unknown origin) assessed as effect on H3R8/H4R3 methylation incubated for 30 mins by Alphascreen assay
# Protein arginine N-methyltransferase 5, sequence (O14744 whole entry): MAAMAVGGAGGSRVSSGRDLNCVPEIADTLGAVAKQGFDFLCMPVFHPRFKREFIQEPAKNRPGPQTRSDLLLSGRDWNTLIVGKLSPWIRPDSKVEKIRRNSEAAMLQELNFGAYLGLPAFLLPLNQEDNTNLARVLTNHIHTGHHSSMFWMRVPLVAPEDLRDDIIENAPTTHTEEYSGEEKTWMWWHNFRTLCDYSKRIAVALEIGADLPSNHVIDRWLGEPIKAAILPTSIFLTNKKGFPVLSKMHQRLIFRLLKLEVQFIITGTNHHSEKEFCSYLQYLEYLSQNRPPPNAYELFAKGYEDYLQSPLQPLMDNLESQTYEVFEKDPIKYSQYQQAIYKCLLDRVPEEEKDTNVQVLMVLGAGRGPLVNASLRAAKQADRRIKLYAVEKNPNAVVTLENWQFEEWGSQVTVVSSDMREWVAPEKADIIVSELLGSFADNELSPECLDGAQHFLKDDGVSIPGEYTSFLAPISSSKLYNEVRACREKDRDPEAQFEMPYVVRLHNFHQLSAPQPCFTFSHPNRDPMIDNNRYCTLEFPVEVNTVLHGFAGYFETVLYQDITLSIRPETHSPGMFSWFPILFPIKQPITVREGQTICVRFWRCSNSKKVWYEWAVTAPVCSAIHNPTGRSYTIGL
# Procedure, shortened: (§2)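 AlphaScreen: enzyme, SAM and compound mixed in 10 mM PBS for 30 min at room temperature; acceptor beads and substrate antibody added, 30 min at room temperature, then streptavidin donor beads; read on AlphaScreen reader.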
# [8] = AUC (0 to infinity) in Sprague-Dawley rat at 10 mg/kg, po measured upto 24 hrs by LC-MS/MS analysis; format: ADME, organism-based; design: route oral, dose 10 mg/kg, time <=24; details: in vivo; procedure, shortened: as §1
# [9] = biological target: T1, Histone-lysine N-methyltransferase 2A; assay: Inhibition of MLL1 (unknown origin) in human MV4-11 cells assessed as decrease in Hoxa9 mRNA level at 1 to 10 uM measured after 7 days by RT-PCR analysis; details: dose 1-10 µM, time 7.0 day
# [10] = MRT in Sprague-Dawley rat at 10 mg/kg, po measured upto 24 hrs by LC-MS/MS analysis; format: ADME, organism-based; details: in vivo; procedure, shortened: as §1
# [11] = biological target: Histone-lysine N-methyltransferase 2A/WDR5 (Homo sapiens, UniProt P61964); assay: Inhibition of MLL1-WDR5 (unknown origin) protein-protein interaction using Thr-FAM as probe by fluorescence polarization competition assay
# Procedure, shortened: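 Competitive FP with WDR5 and 10mer-Thr-FAM probe in 100 mM KH2PO4, 25 mM KCl, 0.01% Triton X-100, pH 6.5; read at λex 485 ± 25 nm, λem 535 ± 25 nm. IC50 from three independent replicates ± SD.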
# [12] = AUC (0 to t) in Sprague-Dawley rat at 10 mg/kg, po measured upto 24 hrs by LC-MS/MS analysis; format: ADME, organism-based; design: route oral, dose 10 mg/kg, time <=24; details: in vivo; procedure, shortened: as §1
# [13] = biological target: T2, Histone-lysine N-methyltransferase EHMT2 (Homo sapiens, UniProt Q96KQ7); assay: Inhibition of G9a (unknown origin) assessed as effect on H3K9 methylation incubated for 30 mins by Alphascreen assay; procedure, shortened: as §2
# T2 sequence (Q96KQ7 whole entry): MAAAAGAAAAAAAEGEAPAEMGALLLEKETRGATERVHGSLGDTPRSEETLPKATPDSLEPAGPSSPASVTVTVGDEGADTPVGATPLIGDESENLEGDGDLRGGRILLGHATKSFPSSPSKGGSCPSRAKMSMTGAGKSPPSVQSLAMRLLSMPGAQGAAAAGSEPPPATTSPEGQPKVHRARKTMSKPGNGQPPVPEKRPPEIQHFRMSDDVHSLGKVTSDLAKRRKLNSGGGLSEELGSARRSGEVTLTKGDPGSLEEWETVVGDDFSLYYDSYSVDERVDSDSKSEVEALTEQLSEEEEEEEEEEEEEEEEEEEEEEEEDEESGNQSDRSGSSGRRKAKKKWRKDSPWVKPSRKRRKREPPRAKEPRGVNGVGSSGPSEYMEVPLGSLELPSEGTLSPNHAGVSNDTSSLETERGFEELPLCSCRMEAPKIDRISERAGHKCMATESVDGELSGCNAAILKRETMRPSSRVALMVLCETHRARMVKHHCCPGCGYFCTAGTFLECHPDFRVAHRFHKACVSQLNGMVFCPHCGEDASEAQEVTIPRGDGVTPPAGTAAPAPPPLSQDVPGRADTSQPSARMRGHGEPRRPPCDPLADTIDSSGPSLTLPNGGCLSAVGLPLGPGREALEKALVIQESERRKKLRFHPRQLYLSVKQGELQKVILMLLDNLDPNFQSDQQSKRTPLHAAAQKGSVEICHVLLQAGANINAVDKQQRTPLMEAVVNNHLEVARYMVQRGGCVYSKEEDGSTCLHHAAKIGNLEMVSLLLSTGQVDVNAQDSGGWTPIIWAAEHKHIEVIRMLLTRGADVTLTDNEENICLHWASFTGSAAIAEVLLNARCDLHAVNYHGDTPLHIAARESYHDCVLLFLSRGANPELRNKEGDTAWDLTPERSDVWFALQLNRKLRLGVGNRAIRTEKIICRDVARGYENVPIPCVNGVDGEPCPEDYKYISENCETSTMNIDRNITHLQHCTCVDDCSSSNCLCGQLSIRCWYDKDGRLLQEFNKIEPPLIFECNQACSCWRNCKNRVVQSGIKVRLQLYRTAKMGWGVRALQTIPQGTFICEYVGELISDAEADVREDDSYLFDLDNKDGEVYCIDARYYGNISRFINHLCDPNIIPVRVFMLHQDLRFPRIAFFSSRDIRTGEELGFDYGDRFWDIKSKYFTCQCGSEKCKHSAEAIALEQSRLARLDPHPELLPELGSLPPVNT
# [14] = Half life in Sprague-Dawley rat at 2 mg/kg, iv measured upto 24 hrs by LC-MS/MS analysis; format: ADME, organism-based; details: in vivo
smiles,measurement,setting,value
CN1CCN(c2cc(F)c(-c3ccc(C(=O)N(C)C)cc3)cc2Nc2ncnc(Cl)c2N)CC1,IC50,K562,> 100000 nM
same,Activity,[1],Non-Toxic
same,-TdeltaS,[2],2.51 kcal/mol
same,IC50,[3],780 nM
same,Cmax,[4],159 ng/mL
same,half-life at 1 µM,[5],1.1 h
same,MRT,[6],1.18 h
same,IC50,[7],> 100000 nM
same,AUC(0-inf),[8],1740 ng·h/mL
same,inhibition,[9],Dose-Dependent Effect
same,MRT,[10],5.42 h
same,IC50,[11],29 nM
same,AUC(0-t) at 24 h,[12],1320 ng·h/mL
same,IC50,[13],> 100000 nM
same,half-life,[14],1.7 h
